{
  "source": "ChEMBL document CHEMBL1268883",
  "about": "“Plasma-mediated release of morphine from synthesized prodrugs” (Bioorg Med Chem Lett, 2010)",
  "key": {"[1]": {"test_system": "SK-N-SH", "experiment": "Induction of morphine release in human SK-N-SH cells assessed as morphine induced inhibition of forskolin-induced cAMP production ny chemiluminescent assay", "assay_type": "cell-based", "method_in_brief": "(§1)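 PDA (0.8 mM) was preincubated 24 h with PBS or 50% human plasma. SK-N-SH cells were switched to serum-free medium, exposed to the solutions (equivalent to 5 µM prodrug) for 15 min, then given 5 µM forskolin or vehicle for 15 min. Cells were rinsed and lysed, and cAMP was measured by chemiluminescent assay against a cAMP standard curve.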"}, "[2]": {"experiment": "Induction of morphine release at 37.5 nmol in presence of 50% rat plasma assessed as disappearance of compound peak during 5 to 10 mins at 250 uM", "assay_type": "cell-free", "conditions": "read-out: Activity; call rule not given here", "method_in_brief": "(§2)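 PDA (250 µM) incubated with 50% plasma in PBS at 37 °C. Aliquots were withdrawn at intervals, quenched with 2 vol ice-cold 10% DMSO/acetonitrile and centrifuged. The supernatant was analysed by UPLC, following the PDA peak (4.3–4.4 min) and the morphine peak. Morphine was calculated from a morphine standard curve.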"}, "[3]": {"experiment": "Induction of morphine release at 37.5 nmol in presence of 50% guinea pig plasma assessed as disappearance of compound peak during 5 to 10 mins at 250 uM", "assay_type": "cell-free, Cavia porcellus", "conditions": "read-out: Activity", "method_in_brief": "as §2"}, "[4]": {"experiment": "Stability in PBS solution up to 24 hrs", "assay_type": "physicochemical", "conditions": "buffer", "method_in_brief": "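PDA incubated in PBS under the plasma-incubation conditions for up to 24 h, then analysed by UPLC.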"}, "[5]": {"experiment": "Induction of morphine release in PBS solution assessed as morphine induced inhibition of forskolin-induced cAMP production ny chemiluminescent assay", "assay_type": "physicochemical", "conditions": "buffer", "method_in_brief": "as §1"}, "[6]": {"experiment": "Induction of morphine release at 37.5 nmol in presence of 50% mouse plasma assessed as disappearance of compound peak during 5 to 10 mins at 250 uM", "assay_type": "cell-free", "conditions": "read-out: Activity", "method_in_brief": "as §2"}, "[7]": {"experiment": "Induction of morphine release at 37.5 nmol in presence of 50% human plasma assessed as disappearance of compound peak during 5 to 10 mins at 250 uM", "assay_type": "cell-free", "conditions": "read-out: Activity", "method_in_brief": "as §2"}, "[8]": {"experiment": "Induction of morphine release at 37.5 nmol in presence of 25 mg/ml HSA assessed as morphine level after 2 to 6 hrs by UPLC", "conditions": "human", "method_in_brief": "(§3)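 PDB (37.5 nmol initial) incubated at 37 °C in 300 µl total with 150 µl sample: purified human serum BCE (0.5 U/ml) or HSA (25 mg/ml), both equivalent to 50% of serum levels, or 50% human plasma in PBS. Aliquots taken over time, mixed with 2 vol ice-cold 10% DMSO in acetonitrile, centrifuged. Supernatant run on UPLC. Morphine quantified from morphine standard curve (1.6–1.75 min peak area).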"}, "[9]": {"experiment": "Induction of morphine release at 37.5 nmol in presence of 25 mg/ml HSA assessed as morphine level after 15 mins by UPLC", "conditions": "human, 0.25 h", "method_in_brief": "as §3"}, "[10]": {"experiment": "Induction of morphine release at 37.5 nmol in presence of 0.5 U/ml butyryl choline esterase assessed as morphine level after 3 to 6 hrs by UPLC", "assay_type": "physicochemical", "conditions": "isolated protein", "method_in_brief": "as §3"}, "[11]": {"test_system": "Plasma", "experiment": "Induction of morphine release at 37.5 nmol in presence of mouse plasma assessed as morphine level per ml plasma by UPLC", "assay_type": "cell-free", "method_in_brief": "(§4)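 Rates were taken from the linear 0–15 min time points. The mix held 37.5 nmol PDB initial and 150 µl plasma or enzyme sample (BCE 0.5 U/ml, HSA 25 mg/ml) in 300 µl total at 37 °C. After ANDM deproteinisation, morphine was measured by UPLC. Rates are expressed per ml of plasma or of enzyme sample at its human-plasma level.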"}, "[12]": {"test_system": "Plasma", "experiment": "Induction of morphine release at 37.5 nmol in presence of human plasma assessed as morphine level per ml plasma by UPLC", "assay_type": "cell-free", "method_in_brief": "as §4"}, "[13]": {"test_system": "Plasma", "experiment": "Induction of morphine release at 37.5 nmol in presence of 50% human plasma after 6 hrs by UPLC", "assay_type": "cell-free", "method_in_brief": "as §3"}, "[14]": {"experiment": "Induction of morphine release at 37.5 nmol in presence of 0.5 U/ml butyryl choline esterase assessed as morphine level after 15 mins by UPLC", "assay_type": "physicochemical", "conditions": "isolated protein, 0.25 h", "method_in_brief": "as §3"}, "[15]": {"test_system": "Plasma", "experiment": "Induction of morphine release at 37.5 nmol in presence of 50% human plasma after 15 mins by UPLC", "assay_type": "cell-free", "conditions": "0.25 h", "method_in_brief": "as §3"}, "[16]": {"experiment": "Induction of morphine release at 37.5 nmol in presence of HSA assessed as morphine level per mg of protein by UPLC", "conditions": "human"}, "[17]": {"test_system": "Plasma", "experiment": "Induction of morphine release at 37.5 nmol in presence of rat plasma assessed as morphine level per ml plasma by UPLC", "assay_type": "cell-free", "method_in_brief": "as §4"}, "[18]": {"experiment": "Induction of morphine release at 37.5 nmol in presence of guinea pig plasma assessed as morphine level per ml plasma by UPLC", "assay_type": "cell-free, Cavia porcellus", "method_in_brief": "as §4"}, "[19]": {"experiment": "Induction of morphine release at 37.5 nmol in presence of butyryl choline esterase assessed as morphine level per mg of protein by UPLC", "conditions": "isolated protein"}},
  "data": [
    {"smiles": "CN1CC[C@]23c4c5ccc(OC(=O)CCC(=O)OC(C)(C)C)c4O[C@H]2[C@@H](O)C=C[C@H]3[C@H]1C5", "values": [
      {"measurement": "Activity", "setting": "[1]", "result": "Active"},
      {"measurement": "metabolised at 250 µM", "setting": "[2]", "result": "> 90", "unit": "%"},
      {"measurement": "metabolised at 250 µM", "setting": "[3]", "result": "> 90", "unit": "%"},
      {"measurement": "Stability", "setting": "[4]", "result": "Stable"},
      {"measurement": "Activity", "setting": "[5]", "result": "Not Active"},
      {"measurement": "metabolised at 250 µM", "setting": "[6]", "result": "> 90", "unit": "%"},
      {"measurement": "metabolised at 250 µM", "setting": "[7]", "result": "> 90", "unit": "%"}
    ]},
    {"smiles": "CN1CC[C@]23c4c5ccc(OC(=O)c6ccc(OCC(=O)NCCOCCOCCNC(=O)OC(C)(C)C)cc6)c4O[C@H]2[C@@H](O)C=C[C@H]3[C@H]1C5", "values": [
      {"measurement": "Activity", "setting": "[8]", "result": 2, "unit": "%"},
      {"measurement": "Activity", "setting": "[9]", "result": 1, "unit": "%"},
      {"measurement": "Activity", "setting": "[10]", "result": 4, "unit": "%"},
      {"measurement": "Activity", "setting": "[11]", "result": 20.9, "unit": "nmol/min"},
      {"measurement": "Activity", "setting": "[12]", "result": 1.1, "unit": "nmol/min"},
      {"measurement": "Activity", "setting": "[13]", "result": 20, "unit": "%"},
      {"measurement": "Activity", "setting": "[14]", "result": 2.5, "unit": "%"},
      {"measurement": "Activity", "setting": "[15]", "result": 4, "unit": "%"},
      {"measurement": "Activity", "setting": "[16]", "result": 0.3, "unit": "nmol/min"},
      {"measurement": "Activity", "setting": "[17]", "result": 4.2, "unit": "nmol/min"},
      {"measurement": "Activity", "setting": "[18]", "result": 2.9, "unit": "nmol/min"},
      {"measurement": "Activity", "setting": "[19]", "result": 0.8, "unit": "nmol/min"}
    ]}
  ]
}
